Bounds are passed on as bounds.

Usually EC50 stands for the concentration giving half of the maximal effect. Broadly, the IC50 is the point on the concentration scale where inhibition reaches its midpoint.

Data set [1] deals with Toxoplasma gondii. Kind of data set: Antiparasitic activity against Toxoplasma gondii expressing Cryptosporidium parvum IMPDH and co-expressing yellow fluorescent protein infected to human TERT immobilized human foreskin fibroblasts assessed as parasite growth inhibition for 6 to 7 days by fluorescence based assay. The data set is classed as functional, organism-based. In a few lines:
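Parasite lines carrying yellow fluorescent protein were grown on hTERT-immortalized human foreskin fibroblasts. One line depends on C. parvum IMPDH (Toxo/CpIMPDH). The other is wild-type strain RH, which has its own eukaryotic IMPDH. Fluorescence (Ex 485, Em 530) was read daily for 6-7 days. Growth inhibition was taken on a day within exponential growth.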

The test system of data set [2] is Liver. Kind of data set: Half life in mouse liver microsomes. It counts as ADME, Microsome.
Data set [3] addresses T1, Inosine-5'-monophosphate dehydrogenase (Cryptosporidium parvum, UniProt Q8T6T2).
T1 sequence (Q8T6T2 whole entry): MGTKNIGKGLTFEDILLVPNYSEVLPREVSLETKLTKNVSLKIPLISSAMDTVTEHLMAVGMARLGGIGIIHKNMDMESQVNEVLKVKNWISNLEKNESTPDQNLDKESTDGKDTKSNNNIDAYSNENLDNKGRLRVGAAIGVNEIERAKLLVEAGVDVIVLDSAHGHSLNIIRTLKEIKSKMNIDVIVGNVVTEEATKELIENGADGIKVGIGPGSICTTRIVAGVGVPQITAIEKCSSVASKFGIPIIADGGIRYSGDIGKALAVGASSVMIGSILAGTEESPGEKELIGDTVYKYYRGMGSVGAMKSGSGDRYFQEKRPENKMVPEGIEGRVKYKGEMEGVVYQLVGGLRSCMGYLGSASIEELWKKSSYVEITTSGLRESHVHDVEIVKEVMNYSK
Kind of data set: Inhibition of Cryptosporidium parvum recombinant IMPDH expressed in Escherichia coli assessed as production of NADH in presence of 0.05% fatty acid free BSA incubated for 5 mins by fluorescence based assay. In a few lines: (§1)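 Recombinant CpIMPDH purified from E. coli, 10 nM, preincubated with inhibitor 5 min at room temperature before substrates added. NADH formation followed by fluorescence. Line 3 also includes 0.05% fatty-acid-free BSA.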

In data set [4] the target is T1, Inosine-5'-monophosphate dehydrogenase. The experiment in a line: Inhibition of Cryptosporidium parvum recombinant IMPDH expressed in Escherichia coli assessed as production of NADH incubated for 5 mins by fluorescence based assay. In a few lines: as §1
Data set [5] deals with Toxoplasma gondii. Kind of data set: Selectivity ratio of EC50 of wild type Toxoplasma gondii to EC50 of Toxoplasma gondii expressing Cryptosporidium parvum IMPDH. In a few lines: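 Selectivity is the EC50 against wild-type RH T. gondii divided by the EC50 against the CpIMPDH-dependent strain. Both were measured by daily YFP fluorescence of parasites on hTERT human foreskin fibroblasts over 6-7 days, with inhibition taken in exponential growth.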

The test system of data set [6] is Toxoplasma gondii. Kind of data set: Toxicity against wild type Toxoplasma gondii expressing yellow fluorescent protein infected in human TERT immobilized human foreskin fibroblasts assessed as parasite growth inhibition for 6 to 7 days by fluorescence based assay. The data set is classed as organism-based. In a few lines:
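Parasite lines carrying yellow fluorescent protein were grown on hTERT-immortalized human foreskin fibroblasts. One line depends on C. parvum IMPDH (Toxo/CpIMPDH). The other is wild-type strain RH, which has its own eukaryotic IMPDH. Growth inhibition was taken on a day within exponential growth.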

For data set [7], the system named is Plasma. The experiment in a line: Half life in mouse plasma. It counts as ADME, cell-free.
In data set [8] the target is Inosine-5'-monophosphate dehydrogenase 2 (Homo sapiens, UniProt P12268). Kind of data set: Inhibition of human IMPDH 2.

Regarding `C/C(=N\O)c1cccc(C(C)(C)NC(=O)Nc2ccc(Cl)c([N+](=O)[O-])c2)c1`, the EC50 in data set [1] came out at 0.006 µM. Moreover, in data set [2], the t1/2 turned out to be 0.183 h. Further, the results for the IC50 in data set [3] and in data set [4] were 0.002 µM and 0.00066 µM, respectively.

`C/C(=N\O)c1cccc(C(C)(C)NC(=O)Nc2ccc(Cl)c(C(N)=O)c2)c1`: the “Ratio EC50” value in data set [5] was over 12. In addition, the figures for the EC50 in data set [1] and in data set [6] were 1.9 µM and over 25 µM, respectively. Also, the results for the t1/2 in data set [7] and in data set [2] were over 2 h and 3.17 h, respectively. Further, the half-maximal inhibitory concentration (IC50) in data set [3] was 0.006 µM.

For the compound `C/C(=N\O)c1cccc(C(C)(C)NC(=O)Nc2ccc3cccnc3c2)c1`, in data set [5], the “Ratio EC50” value is given as 230. The EC50 in data set [1] was 0.058 µM; in data set [6], 14 µM. Besides, the t1/2 in data set [7] was over 2 h; in data set [2], 0.75 h. For the same compound, the IC50 in data set [3] was determined as 0.0012 µM; in data set [4] it was 0.0009 µM.

Regarding `CO/N=C(\C)c1cccc(C(C)(C)NC(=O)Nc2ccc(Cl)c(C(F)(F)F)c2)c1`, in data set [5], the “Ratio EC50” value is on record as 86. For the same compound, the EC50 came to 0.016 µM in data set [1] and 1.4 µM in data set [6]. This compound had a t1/2 in data set [2] of 0.55 h. In addition, the IC50 stood at 0.018 µM in data set [3] and 0.005 µM in data set [4].

With `C/C(=N\OCCN)c1cccc(C(C)(C)NC(=O)Nc2ccc(Cl)c([N+](=O)[O-])c2)c1`, the “Ratio EC50” value in data set [5] came to 20. In addition, the EC50 in data set [1] came out at 0.51 µM; in data set [6], 10.1 µM. Also, in data set [2], the t1/2 is 2.02 h. In addition, the values for the half-maximal inhibitory concentration (IC50) in data set [3] and in data set [4] were 0.024 µM and 0.02 µM, respectively.

Turning to `C=C(C)c1cccc(C(C)(C)NC(=O)Nc2ccc3cccnc3c2)c1`, the concentration for half-maximal inhibition (IC50) is at least 5 µM in data set [8], 0.006 µM in data set [3] and 0.0008 µM in data set [4]. For the same compound, in data set [5], the “Ratio EC50” value is over 15. Further, the EC50 in data set [1] was under 0.2 µM; in data set [6], 3 µM. Besides, the t1/2 in data set [7] was over 2 h; in data set [2], 0.0983 h.

Turning to `CC(=O)c1cccc(C(C)(C)NC(=O)Nc2ccc(Cl)c(C(N)=O)c2)c1`, the “Ratio EC50” value in data set [5] was over 66. Further, the half-maximal effective concentration (EC50) in data set [1] was 0.38 µM; in data set [6], over 25 µM. Besides, the t1/2 in data set [7] was over 2 h; in data set [2] it was over 11.7 h. In addition, the values for the IC50 in data set [3] and in data set [4] were 0.052 µM and 0.054 µM, respectively.

`C=C(C)c1cccc(C(C)(C)NC(=O)Nc2ccc(Cl)c(C(N)=O)c2)c1`: the IC50 in data set [8] was at least 5 µM; in data set [3] it was 0.003 µM; in data set [4] it was 0.0023 µM. Besides, the “Ratio EC50” value in data set [5] is given as 65. Moreover, the EC50 in data set [1] came out at 0.23 µM; in data set [6], 15 µM. In addition, the t1/2 in data set [7] is over 2 h; in data set [2], 0.417 h.

The values are drawn from ChEMBL document CHEMBL2176986, “Selective and potent urea inhibitors of cryptosporidium parvum inosine 5'-monophosphate dehydrogenase” (J Med Chem, 2012).
